An excerpt weighted towards active compounds, which were near 5.3% of everything screened.
CSC inhib: cancer stem cell inhibition; cancer stem cell-like cells viability, luminescence; 1.1% of 300,000 active; inhibition, % at 7.5 µM; in the data active = inhibition above about 75%; inconclusive = no clear call, values can overlap the other calls; tested in HMLE shEcad cells
Beta apoptosis: beta cell apoptosis inhibition. AID 435005. protection from apoptosis, % (no concentration beside the values). INS-1E cytokine-induced death, ATP luminescence, 48 h; percent of positive-control rescue, neutral wells zero. 0.8% of 300,000 active;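 active = Every replicate reaches about 75%, or at least half do and their mean reaches it too, limit read from the data; inconclusive = At least half of replicates reach the limit but their mean does not; inactive = Under half of replicates reach the limit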;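 also: 0% = cytokine-treated negative control wells and 100% = positive control rescue; higher means more ATP so stronger rescue from cytokine killing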
T cruzi inh: blocks replication of Trypanosoma cruzi; inhibition, % (no concentration beside the values); AID 1885; 1.4% of 300,000 active; T. cruzi beta-gal in NIH3T3, luminescence, 90 h;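 active = mean inhibition across valid replicates above about 55%, limit read from the data; inconclusive = mean below that limit but half or more replicates reach it; inactive = mean below it, under half of replicates reach it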;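 also: signal also drops with host cell toxicity which is not excluded here; 0% = plate median of DMSO wells and 100% = zero luminescence signal; higher percent means less beta-gal luminescence so fewer parasites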
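compound dosing = single 50 nL compound addition per well in DMSO | material = NIH/3T3 host cells with β-galactosidase reporter T. cruzi | input = 5,000 host fibroblasts per well | timing = ≥90 h infection period, 3 h prior cell attachment | read-out basis = percent inhibition of parasite-derived β-gal signal | detection = GalScreen β-gal luminescence, detergent lysis, 60 min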
Calb FLC: affects C. albicans growth with fluconazole; C. albicans CaCi-2 (fluconazole-resistant clinical isolate) + fluconazole, Alamar Blue growth, 48 h; growth inhibition, % (concentration not given with the values); 0.57% of 300,000 active;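 active = growth inhibition above about 58% in most replicates, limit read from the data, passing the limit was not always enough; inconclusive = exactly half the replicates above a set limit; inactive = most replicates below a set limit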;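 also: all wells also contain fluconazole at 8 µg/ml as a sub-toxic cotreatment; 0% = median of DMSO wells and 100% = median of geldanamycin control wells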
NLRP3 yeast inh: inhibitors of NALP3 inflammasome in yeast; Yeast reconstituted NLRP3/ASC/caspase-1, beta-gal luminescence, 24 h; inhibition, % at 10 µM; 0.39% of 330,000 active; AID 2825;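 active = inhibition of 50% or more; inactive = inhibition below 50%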;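 also: plate controls were induced DMSO wells for no effect and uninduced yeast grown without galactose for full effect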
Mdm2-MdmX inh: disrupts the human Mdm2-MdmX interaction; 3% of 330,000 active; AID 485346; O15151+Q00987; inhibition, % at 8 µM; SaOS-2 split-luciferase Mdm2/MdmX complementation, luminescence;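 active = inhibition of at least 50% at 8 µM in the primary screen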
The depositor's hits bear a star; ? = inconclusive; / = no result given.

SMILES	CSC inhib	Beta apoptosis	T cruzi inh	Calb FLC	NLRP3 yeast inh	Mdm2-MdmX inh
CNc1cc(Cl)c2nonc2c1[N+](=O)[O-]	/	/	42.2	100.2*	/	/
CCCCC/C=C\C/C=C\C/C=C\C/C=C\CCCC(=O)Nc1ccc(O)cc1	85.0*	/	19.9	20.2	/	/
CCOC(=O)c1c(-c2ccc(OC)cc2)oc2ccc(OC(=O)N(C)C)cc12	76.1*	2.5	18.8	-33.5	10.1	17.9
CCCCCn1c(=O)c(C(=O)Nc2ccccc2S(N)(=O)=O)c(O)c2ccccc21	5.8	18.9	68.6*	16.7	24.5	42.3
Cc1oc2ccc(OC(=O)N(C)C)cc2c1C(=O)OC(C)C	-7.7	-2.4	11.9	106.6*	21.3	31.1
NS(=O)(=O)c1ccc(N=Cc2c(O)n(C3CCCCC3)c(=O)n(C3CCCCC3)c2=O)cc1	90.2*	1.5	?	?	15.3	40.4
N#Cc1ccc(NC(=O)CN2C(=O)NC3(CCCCCCC3)C2=O)cc1Cl	30.6	-0.4	/	/	6.6	-7.4
CC1CN=C(NCc2ccccc2)S1 (stereo not given)	-5.3	-7.0	-8.4	-15.0	8.6	0.7
COc1ccccc1Cn1c(SCC#N)nc2cc(C(=O)N3CCC4(CC3)OCCO4)ccc2c1=O	-7.3	6.2	3.3	-6.0	4.6	16.1
COC(=O)C1=C(c2ccc(F)cc2OCc2ccccc2)C[C@@H]2CC[C@H]1N2C(=O)NCc1ccc(C)cc1	28.9	-2.1	/	/	16.4	47.8
O=C(CN1CC=C(c2ccccc2)CC1)NC(=O)NCc1ccco1	3.5	2.0	4.4	-11.5	15.0	7.2
CC(C)(C)c1ccc(CSc2cnn(C(C)(C)C)c(=O)c2Cl)cc1	32.5	109.8*	-11.6	84.3*	25.7	13.2
C[C@H]1C/C=C/[C@H]2[C@H](O)[C@H](C)[C@@](C)(O)[C@H]3[C@H](Cc4ccccc4)NC(=O)[C@]32[C@H](O)/C=C/[C@](C)(O)C1	-3.0	13.8	-4.8	0.0	-1.6	31.7
Cc1cc([N+](=O)[O-])c(Cl)cc1NC(=O)C(C)C	-24.3	3.0	-2.4	-3.7	5.9	13.6
CCCCCn1c(=O)c(C(=O)Nc2ccccc2C)c(O)c2ccccc21	0.8	/	-1.2	-3.2	4.4	25.3
O=C1C(c2ccccc2)=C(N2CC2)c2ccccc21	16.6	5.7	/	-1.2	32.1	-12.9
CCOc1ccc(-c2cc(C)[n+](CCN3CCOCC3)c(-c3ccc(OCC)cc3)c2)cc1	12.0	34.4	19.3	-4.1	10.1	23.7
NCCc1ccccn1	1.8	2.4	0.3	/	3.3	-38.3
Cc1[nH]c2ccccc2c1C(=O)CN1CC=C(c2ccccc2)CC1	-10.1	-0.4	96.6*	-14.4	-2.9	13.7
Cn1cc[n+](C)c1P(=S)(c1ccccc1)c1ccccc1	1.8	1.3	-7.8	-29.7	14.5	26.4
Nc1c(C(=O)NCc2ccco2)c2nc3ccccc3nc2n1CCN1CCCCC1	29.2	2.1	69.0*	6.3	9.4	43.3
Cc1cc(OCC(=O)NC(Cc2ccc(Cl)cc2)C(=O)O)c2c3c(c(=O)oc2c1)CCC3 (stereo not given)	-13.8	-6.3	-4.2	-7.3	11.6	-2.6
COc1cccc(Oc2c(C)oc3cc(OC(=O)N(C)C)ccc3c2=O)c1	3.1	/	-4.2	-18.5	15.1	3.1
CC(C)c1ccc(NC(=O)N2C[C@H]3C[C@@H](C2)c2cccc(=O)n2C3)cc1	-4.6	-6.2	-2.8	-3.7	3.3	4.4
O=C(NCc1cccnc1)Nc1ccc([N+](=O)[O-])cc1	-0.8	81.1*	2.1	4.9	17.6	12.2
SMILES	CSC inhib	Beta apoptosis	T cruzi inh	Calb FLC	NLRP3 yeast inh	Mdm2-MdmX inh
O=C(NCc1cccnc1)Nc1ccccc1Cl	-7.7	-2.3	-13.1	-4.9	3.9	7.5
CC(C)CCn1c(N)c(C(=O)NCc2cccs2)c2nc3ccccc3nc21	76.8*	-13.0	?	2.2	0.9	35.4
O=C(COc1ccc2ccccc2c1)N1CCN(Cc2c[nH]c3ccccc23)CC1	10.7	101.8*	-3.6	-1.0	-6.5	22.1
CC(C)OCCCNC(=O)c1c(N)n(Cc2cccs2)c2nc3ccccc3nc12	118.4*	-11.5	50.1	-6.7	8.6	17.9
CCCCCCn1c(=O)c(C(=O)Nc2ncccc2C)c(O)c2ccccc21	6.3	82.3*	8.0	2.9	17.8	4.6
Cc1cc(/C=C2\C(=O)NC(=O)N(c3cccc(F)c3)C2=O)c(C)n1-c1ccc(C(=O)O)c(Cl)c1	-14.1	-7.1	-8.8	-10.4	11.0	5.1
Cc1ncc(CN2CCCC(C(=O)c3cccc(OC(C)C)c3)C2)s1 (stereo not given)	-4.9	-4.0	47.4	-4.1	23.1	18.0
COc1ccc(-c2nc3ccccc3c(=O)n2-c2ccc(OC)cc2)cc1	-10.7	0.5	4.4	34.3	-24.0	-7.9
O=C(/C=C/c1ccc2c(c1)OCO2)c1c(O)n(CCC2=CCCCC2)c(=O)[nH]c1=O	84.2*	0.5	/	/	/	/
CCCCn1c(=O)c(C(=O)Nc2ccccc2)c(O)c2ccccc21	44.9	22.4	-5.3	-36.0	-6.2	4.3
CCCCCn1c(=O)c(C(=O)NC(C)c2ccccc2)c(O)c2ccccc21 (stereo not given)	34.2	109.4*	51.8	-3.7	30.6	31.9
CCN(CC)c1ccc(CN(C)CCc2ccc(OC)c(OC)c2)cc1	4.0	-3.9	61.1*	4.6	9.7	13.3
CCCC1COC(Cn2cncn2)(c2ccc(Cl)cc2Cl)O1 (stereo not given)	-1.4	/	65.5*	10.6	17.3	4.8
C=CCN1C(=O)/C(=C/c2ccc3c(c2)CCCN3CCC)C(=O)NC1=S	-16.1	0.6	-8.8	8.6	9.0	-2.6
COC(=O)c1ccc(COc2cc(C)cc3oc(=O)c4c(c23)CCCC4)o1	-9.1	-6.0	47.9	8.0	15.0	19.3
c1cncc(C2CCCCN2)c1 (stereo not given)	2.6	-0.6	-17.9	8.1	-3.9	-19.1
c1ccc2c(CN3CCCCC3)c[nH]c2c1	3.9	-8.8	-4.9	5.6	9.3	21.2
O=C(COc1ccc(Br)cc1)N1CCN(Cc2c[nH]c3ccccc23)CC1	6.9	106.4*	23.9	7.4	-1.9	21.4
CN1CCN(c2ccc([N+](=O)[O-])c3no[n+]([O-])c23)CC1	104.3*	106.7*	49.3	7.7	/	/
Cc1cc(Br)c(NC(=O)CN2CC=C(c3ccccc3)CC2)c(Br)c1	/	-3.7	72.4*	-5.6	16.5	-13.3
Cn1c(=O)n(CC(=O)N2CCC3(CC2)OCCO3)c(=O)c2ccccc21	-5.4	-0.9	-10.4	7.1	-3.5	13.7
CN(C(=O)Oc1ccc(C(=O)c2ccc(Cl)cc2)cc1)c1ccccc1	16.4	3.3	-3.0	-3.6	13.6	-2.4
OCC1(CO)COC(c2cccnc2)N1 (stereo not given)	/	-3.4	-3.8	-10.7	17.6	-0.4

Screening results: PubChem, several laboratories
